Our source for the B-score values is PubChem BioAssay AID588627 (Johns Hopkins Ion Channel Center, 2011).

The structures appear in SMILES notation. About 1,400 (0.45%) of roughly 310,000 compounds were called active.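 How the source made its calls: active means calcium response B-score plate-corrected fluorescence ratio at least 3 library SD, with starting fluorescence B-score inside 5 SD; inactive means the rest.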 For the sample, actives were picked, then their nearest neighbours and some compounds at random.

Mas-related G-protein coupled receptor member X1 (Homo sapiens), sequence (Q96LB2 whole entry, looked up): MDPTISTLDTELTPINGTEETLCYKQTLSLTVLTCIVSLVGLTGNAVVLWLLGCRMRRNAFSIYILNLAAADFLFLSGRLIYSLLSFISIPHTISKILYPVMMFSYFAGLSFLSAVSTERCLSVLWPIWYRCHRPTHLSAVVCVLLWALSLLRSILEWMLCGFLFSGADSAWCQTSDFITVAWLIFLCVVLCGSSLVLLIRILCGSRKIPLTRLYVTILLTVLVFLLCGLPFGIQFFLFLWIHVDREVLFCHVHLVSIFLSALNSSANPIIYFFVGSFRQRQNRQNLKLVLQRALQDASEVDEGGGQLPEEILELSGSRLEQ

The test has as its target Mas-related G-protein coupled receptor member X1 (Homo sapiens) (UniProt Q96LB2). Briefly: MrgX1 activation via calcium signaling – HEK293 cells, Fluo-4 calcium flux, primary screen (AID 588627).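 On B-score: B-score of the peak-minus-trough calcium fluorescence change over baseline.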 Conditions: Fluo-4 calcium fluorescence, agonist mode, at 10 µM; stronger effect = higher value. The method, boiled down:
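System – MrgX1-expressing HEK293 cells · Incubation – cells plated overnight, dye loaded 0.5 h 37 °C, 0.5 h room temperature · Technique – kinetic Fluo-4 NW fluorescence of intracellular calcium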
On the technique in general: Calcium assays in cells follow changes in intracellular calcium, usually with a dye or a luminescent sensor.
On to `CCCCC(=O)N/N=C/c1c(O)n(CC)c(=S)n(CC)c1=O`, for which the B-score was 66 (active).
The entry for `CCN(N=Nc1nonc1OC)c1nonc1OC` is “inactive”; for `CCCCC(=O)N/N=C/c1c(O)n(-c2ccccc2)c(=O)[nH]c1=O` it is “inactive”.
The entry for `O=C1NC(=O)N(Cc2ccco2)C(=O)/C1=C\c1cccn1CCOc1ccccc1` is “inactive”.
The entry for `COc1ccc2c(c1)[C@]13CCCCC1C(C2)N(C)CC3` (stereo not given in full) is “inactive”; for `Cc1ccc2c(c1)=C/C(=C\c1c(O)[nH]c(=O)[nH]c1=O)C(=O)N=2` it is “inactive”.
With `CCCCC(=O)N/N=C/c1c(O)n(CCC2=CCCCC2)c(=O)[nH]c1=O`, the B-score entry was “inactive”.
The figure for `O=C1NC(=O)N(Cc2ccco2)C(=O)/C1=C\c1ccc(-c2ccc(F)cc2)o1` is 28.4 (active).
The entry for `CC1=C(C(=O)Nc2ccccc2)S(=O)(=O)CCO1` is “inactive”; for `Cc1cc(/C=C2/C(=O)NC(=O)N(Cc3ccco3)C2=O)c(C)n1-c1ccc(C(=O)O)cc1` it is “inactive”.
